The list shows a part of the results. Results filed as inconclusive are left out. Values without a mark were called inactive. Activity calls are given as the source filed them.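 Rule for the calls, unless noted: active = thallium entry rate above the same plate's blocked-transporter control wells by more than 3 SD; inconclusive = the two repeat wells disagree; inactive = the rest.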
Tests used:
[1] = target: Solute carrier family 12 member 5 (Homo sapiens) (UniProt Q9H2X9); test: retest of KCC2 transport modulators without sodium – cell-based, HEK293 KCC2, thallium flux, secondary assay, confirmation (AID 1713;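 active = thallium flux slope above the same plate's solvent-only control mean plus 3 SD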); conditions: FluoZin2 fluorescence, at 10 µM, active compounds read high
Chain of Solute carrier family 12 member 5 (Homo sapiens) (Q9H2X9 whole entry, looked up): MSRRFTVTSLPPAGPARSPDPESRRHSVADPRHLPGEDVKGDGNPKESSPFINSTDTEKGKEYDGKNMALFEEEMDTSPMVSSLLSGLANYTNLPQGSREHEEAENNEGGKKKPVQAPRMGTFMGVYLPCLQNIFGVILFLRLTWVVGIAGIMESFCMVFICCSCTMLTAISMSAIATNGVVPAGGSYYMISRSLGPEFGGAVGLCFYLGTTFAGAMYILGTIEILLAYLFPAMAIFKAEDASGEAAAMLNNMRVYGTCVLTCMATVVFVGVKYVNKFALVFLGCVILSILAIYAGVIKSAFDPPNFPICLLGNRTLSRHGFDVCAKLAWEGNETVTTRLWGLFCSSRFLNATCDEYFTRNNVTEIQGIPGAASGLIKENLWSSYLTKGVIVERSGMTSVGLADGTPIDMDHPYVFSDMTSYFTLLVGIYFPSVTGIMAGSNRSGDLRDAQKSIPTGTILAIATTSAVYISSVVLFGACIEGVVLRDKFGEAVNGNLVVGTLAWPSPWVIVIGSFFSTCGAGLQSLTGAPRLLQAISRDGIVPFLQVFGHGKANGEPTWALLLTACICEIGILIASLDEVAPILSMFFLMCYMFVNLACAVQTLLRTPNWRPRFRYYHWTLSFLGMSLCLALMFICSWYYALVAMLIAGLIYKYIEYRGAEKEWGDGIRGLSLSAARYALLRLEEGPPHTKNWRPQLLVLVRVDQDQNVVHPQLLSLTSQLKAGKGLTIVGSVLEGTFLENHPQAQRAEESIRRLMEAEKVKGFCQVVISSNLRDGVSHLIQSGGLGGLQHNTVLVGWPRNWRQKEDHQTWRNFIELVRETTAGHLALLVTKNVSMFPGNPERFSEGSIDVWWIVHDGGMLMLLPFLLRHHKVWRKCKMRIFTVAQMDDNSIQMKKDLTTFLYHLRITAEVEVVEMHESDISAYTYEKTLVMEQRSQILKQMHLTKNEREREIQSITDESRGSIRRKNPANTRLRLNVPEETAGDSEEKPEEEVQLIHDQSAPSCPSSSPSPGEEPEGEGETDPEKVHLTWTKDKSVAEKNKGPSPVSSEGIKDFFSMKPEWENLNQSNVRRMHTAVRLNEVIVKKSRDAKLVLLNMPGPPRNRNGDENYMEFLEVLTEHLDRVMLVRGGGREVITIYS
Method in brief: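 Evaluation: F/F0 slope over 10–20 s post-thallium, baseline-normalized / Material: KCC2-expressing HEK cells / Detection: FluoZin2 fluorescence, 480/540 nm, 1 Hz / Times: 48 min dye loading / Medium: Sodium-free N-methylglucamine chloride buffer / Compound: 10 µM single dose, 0.1% DMSO / Control set: bumetanide and DMSO controls / Probe or stimulus: thallium sulfate stimulus buffer at pH 7.3 / Repeats: duplicates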

[2] = PubChem AID 1714; conditions: HEK293-KCC2 + bumetanide/ouabain, thallium flux FluoZin2; at 10 µM; active compounds read high;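 note: raw slope of fluorescence over initial fluorescence between 10 and 20 s after thallium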
Method in brief: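 Test system: HEK cells expressing the K-Cl cotransporter KCC2 | Compound: One dose, 10 µM, 0.1% DMSO | Replication: Duplicates | Evaluation: Normalized thallium flux slope | Detection: FluoZin2-AM (0.5 µM) fluorescence, 480 nm ex/540 nm em, 1 Hz kinetic imaging | Incubation: Overnight culture 37 °C, dye loading 48 min | Reagent: Thallium stimulus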

[3] = target: Solute carrier family 12 member 5 (Homo sapiens) (UniProt Q9H2X9); test: retest of KCC2 transport modulation, ouabain-free – cell-based, HEK293 KCC2, thallium flux, FluoZin2, secondary assay 2, confirmation (AID 1715;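 active = thallium flux slope more than 3 SD above or below the plate's solvent-only control mean, mostly below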;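 note: raw slope with 0.1% DMSO as baseline and bumetanide as block control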); conditions: HEK293-KCC2, thallium flux FluoZin2 fluorescence; at 10 µM; actives lie on both sides; F/F0 rise rate, 10–20 s post-thallium
[4] = compound effects on native HEK Tl+ uptake – HEK cells, counterscreen 1, counter-screen for KCC2 modulator project, confirmation (AID 1716;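 active = thallium flux rate significantly above the same plate's solvent-only control wells, beyond their mean plus 3 SD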); conditions: HEK293 parental cells, thallium flux FluoZin2, ouabain; at 10 µM; baseline-ratio fluorescence slope, 10–20 s after thallium
[5] = target: Solute carrier family 12 member 5 (Homo sapiens) (UniProt Q9H2X9); test: modulation of KCC2 thallium flux in HEK cells – cell-based, ouabain, retest, confirmation (AID 1717;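 active = thallium flux slope beyond 3 SD from same-plate DMSO control mean in most replicates, usually higher, sometimes lower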;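 note: slope of initial-normalized fluorescence between seconds 10 and 20 after thallium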); conditions: HEK293-KCC2, thallium flux FluoZin2 fluorescence, at 10 µM, bidirectional: low = inhibitor, high = activator
[6] = native HEK Tl+ uptake effects, second counter-screen – HEK cells, counterscreen 2, counter-screen for KCC2 modulator project, confirmation (AID 1718;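 active = thallium flux slope above the same plate's solvent-control mean plus 3 SD in both duplicate wells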;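 note: run without ouabain in cells lacking the KCC2 cotransporter; slope of fluorescence scaled to its starting value between 10 and 20 s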); conditions: HEK293 parental, thallium flux FluoZin-2 fluorescence slope; at 10 µM
Method in brief: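 Material: parental HEK cells. Medium: HBSS, 20 mM HEPES. Reagent: thallium sulfate stimulus, 12 mM in buffer, pH 7.3. Incubation: overnight cell culture at 37 °C, 48 min dye loading, compound before thallium. Signal: FluoZin-2 fluorescence kinetics. Read-out basis: thallium influx rate. Repeats: Per-replicate slope values.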

Structure (SMILES) | normalised thallium flux (F/F0 slope) [1] | normalized thallium flux [2] | normalized thallium flux [3] | thallium flux rate (normalised fluorescence) [4] | raw Tl+ flux slope (below DMSO = inhibition, above = activation) [5] | thallium flux slope [6]
N#Cc1nc(COc2ccc(-c3ccccc3)cc2)oc1NCc1cccnc1 | 0.00789 | 0.00445 | 0.029 | 0.00821 | 0.0173 | 0.01
CN(C)S(=O)(=O)c1cccc(NC(=S)N/N=C/C(=O)c2ccccc2)c1 | 0.014 (active) | 0.0308 (active) | 0.0323 | 0.0158 (active) | 0.0279 | 0.0129 (active)
Cc1nc(SCc2ccc(F)cc2)c([N+](=O)[O-])[nH]1 | 0.00918 | 0.00631 | 0.0237 (active) | 0.00609 | 0.0255 (active) | 0.00995
Cc1ccc(/C=N/NC(=S)Nc2cccc(S(=O)(=O)N(C)C)c2)o1 | 0.00805 | 0.0101 (active) | 0.028 | 0.0106 (active) | – | –
C=CCNC(=S)N/N=C/c1ccc(C)s1 | 0.0134 (active) | 0.0311 (active) | 0.0287 | 0.0119 (active) | 0.0521 (active) | –
COC(=O)c1sccc1NC(=O)c1cc(OC)c(OC)c(OC)c1 | 0.00806 | 0.00564 | 0.029 | 0.00681 | 0.0198 | 0.00953
Cc1ccc(C2CC(=O)NC(SCC(=O)OCc3ccccc3)=C2C#N)o1 (stereo not given) | 0.0147 | 0.00407 | 0.0273 | 0.00691 | 0.0133 (active) | 0.00974
CC(C)C1Nc2c(C(=O)O)cccc2C(Nc2ccccc2C(=O)O)C1(C)C (stereo not given) | 0.00578 | 0.00489 | 0.0236 (active) | 0.00619 (active) | 0.0131 (active) | –
Cc1ccc(OCc2n[nH]c(=S)n2-c2ccc(C)cc2)cc1 | 0.0109 | 0.094 (active) | 0.0355 | 0.0134 (active) | – | –
CCOC(=O)c1c(C)[nH]c(C)c1C(=O)CSc1nc(N)cc(N)n1 | 0.00797 | 0.00434 | 0.0294 | 0.00758 | 0.0193 | 0.0105
Cc1ccccc1-c1n[nH]c(=S)n1/N=C/c1ccc(-c2ccccc2Br)o1 | 0.0093 | 0.016 (active) | 0.0304 | 0.00991 (active) | – | –
Cc1onc(-c2ccccc2)c1C(=O)NNC(=S)NC(=O)c1ccc(F)cc1 | 0.00605 | 0.0254 (active) | 0.0354 | 0.018 (active) | 0.0299 (active) | 0.0217 (active)
Cc1c(NC(=O)CSc2cccc3cccnc23)c(=O)n(-c2ccccc2)n1C | 0.0141 (active) | 0.0374 (active) | 0.0314 | 0.0256 (active) | 0.0324 (active) | –
c1cncc(-c2nnc3n2C2(CCCCC2)Cc2ccccc2-3)c1 | 0.0161 | 0.00468 | 0.0275 | 0.00718 | 0.0153 | 0.00983
COc1ccc(-n2c(=S)[nH]c3sc4c(c3c2=O)CCc2ccccc2-4)cc1 | 0.0163 (active) | 0.0262 (active) | 0.0334 | 0.0162 (active) | 0.0311 (active) | –
Cc1cccc(NC(=S)NC(=O)c2ccc(Br)o2)c1 | 0.0193 (active) | 0.142 (active) | 0.0972 (active) | 0.129 (active) | 0.124 (active) | 0.0866 (active)
COCCNc1nc(-n2nc(C)cc2C)nc2sc3c(c12)CCCC3 | 0.00873 | 0.00523 | 0.0328 | 0.00524 (active) | 0.0165 (active) | 0.00908
Cc1oc(C(N)=O)cc1COc1ccc(C(N)=O)cc1 | 0.01 | 0.00743 | 0.0348 | 0.00438 | 0.0196 | 0.0116
COc1ccc(-c2nc(CS(=O)CC(=O)N3CCc4ccccc4C3)c(C)o2)cc1 (stereo not given) | 0.00722 | 0.00429 | 0.0225 (active) | 0.00707 | 0.0124 (active) | 0.00907
CCc1ccc2nc3sc(C(=O)Nc4nnc(CC)s4)c(N)c3cc2c1 | 0.00632 | 0.000813 (active) | 0.0241 (active) | 0.00534 (active) | 0.0132 (active) | –
O=C(NNc1ccccc1Cl)C(O)(c1cccc(C(F)(F)F)c1)c1cccc(C(F)(F)F)c1 | 0.0066 | 0.018 (active) | 0.035 | 0.0219 (active) | 0.0285 (active) | 0.018 (active)

Source: PubChem BioAssay
